bCat nuc transl: modulators of beta-catenin nuclear translocation; 0.3% of 190,000 active; nuclear translocation activity, % at 5 µM; HeLa beta-catenin nuclear translocation, immunofluorescence imaging;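 active = nuclear translocation activity above 50% at 5 µM, with a well cell count of 50 or more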;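 also: per-cell ratio of nuclear to cytoplasmic median beta-catenin stain intensity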
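Test system: human HeLa cells, endogenous beta-catenin. Times: 24 h compound exposure, 37°C. Measured by: beta-catenin immunofluorescence imaging with DAPI.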
CHOP inh: CHOP inhibition in unfolded protein response | CHO-K1 CHOP-promoter luciferase, tunicamycin-induced, 15-18 h | 3.8% of 220,000 active | inhibition, % at 10 µM;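 active = compounds that reduced the stress-induced luciferase reporter signal by more than about 70% of percent inhibition, limit read from the data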
MT stabilize HCS: microtubule stabilization, imaging screen; 0.83% of 200,000 active; AID 2205; % tubulin-high responders, % at 10 µM; HeLa tubulin immunostaining HCS, 24 h; share of cells brighter than vehicle mean+2SD;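 active = plate Z-score above 3 for both tubulin-high and condensed-nucleus cell shares, with cell loss under 80%, at 10 µM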;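 also: anti alpha tubulin signal scored within the nucleus-defined area of each cell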
Autophagy HCS: autophagy modulation, high-content screen. MEF GFP-LC3 puncta imaging; test concentration mostly 10 µM. calls only at 10 µM (by protocol). 0.98% of 190,000 active;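 active = percentage of spot-positive cells more than 3 SD above its plate mean, without a fluorescence outlier flag or 80% toxicity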
Dynein cargo inh: dynein cargo transport inhibition; 3617.4 mouse cells, GR-EGFP nuclear translocation imaging; test concentration mostly 20 µM; stimulated with dexamethasone, 1 µM; active compounds read low; z-score, hits read low; 0.47% of 220,000 active; AID 1381;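 active = plate z-score of nuclear minus cytoplasmic receptor signal below a set negative limit, without overly bright fluorescence or cell loss, cut at about -3.5 in these data, passing the limit was not always enough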;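 also: z-score of nuclear minus cytoplasmic ring GR-EGFP intensity difference per well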
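medium = tetracycline-free induction medium containing charcoal-stripped FBS | also added = 1.0 µM final dexamethasone stimulus | schedule = 48 h induction, 1 h compound, 30 min dex at 37 °C | technique = fixed, Hoechst-stained cells imaged at 10x for EGFP | measure = GR-EGFP nuclear translocation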
L major viab: Leishmania major promastigote growth inhibition; Leishmania major promastigotes, resazurin fluorescence viability; inhibition, % at 10 µM; 9% of 200,000 active; AID 1063; in the data active = inhibition above about 50%;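 also: promastigotes grown with compound for 44 hours at 28 °C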
Of the large screens only hits and unclear results are named; the others gave an inactive call. Only some compounds are listed: those with a hit (about 12% of all), similar ones and a draw of the others.

CC(=O)O/N=C/c1c(N2CCOCC2)n(C)c2ccccc12	L major viab 99.3 (no result: bCat nuc transl)
CCC(C)COC(=O)C(C#N)c1nc2ccccc2nc1N1CCCCC1 (centres undefined)	none
Cc1cc2ncn(C(=O)c3c(-c4c(Cl)cccc4Cl)noc3C)c2cc1C	CHOP inh 74.2
CCOc1ccc(NC(=S)N(CCc2c(C)[nH]c3ccccc23)Cc2ccco2)cc1	none
Cc1cccc(-c2c3c(=O)n(C)c(=O)n(C)c3c3nnc4ccccc4n23)c1	Autophagy HCS active (no result: bCat nuc transl, CHOP inh)
COc1ccccc1NC(=O)N1CCN(c2ccnc3cc(Cl)ccc23)CC1	none (no result: MT stabilize HCS, Autophagy HCS, L major viab)
Cc1c(Cl)ccc(S(=O)(=O)N2CCN=C2c2ccccc2)c1Cl	none
CCc1ccc(-c2nn(-c3ccccc3)cc2C2SCC(=O)N2Cc2ccco2)cc1 (centres undefined)	L major viab 98
CC(=O)c1ccc(OCC(O)CN(C)Cc2cccs2)cc1 (centres undefined)	none
CCCCNC(=O)/C=C/c1ccc(S(=O)(=O)Nc2ccc(OC)cc2)cc1	none
COc1ccc(CCNC2CC(=O)N(C3CCCCC3)C2=O)cc1OC (centres undefined)	none
O=C(NCCc1c[nH]c2ccccc12)C1CCN(c2nnc(N3CCCC3=O)s2)CC1	L major viab 83.8
O=S(=O)(Nc1ccc(N=Nc2ccccc2)cc1)c1ccccc1	CHOP inh 95
CCCCCCOC(=O)C(C#N)c1nc2ccccc2nc1N1CCCCC1 (centres undefined)	none (no result: bCat nuc transl)
COc1ccc(CN2C(=O)C3C4C=CC(C4)C3C2=O)cc1 (centres undefined)	none
Cc1ccc2cc(CN(CCN3CCCC3)C(=O)Nc3ccccc3)c(=O)[nH]c2c1C	none
CCOC(=O)c1ccccc1NC(=O)c1cn(-c2ccc(OC)cc2)c(=O)c2ccccc12	L major viab 92.3
COCCCNC(=S)NC(=O)c1ccc(C)cc1	none
CN1CCN(CCP(=O)(c2ccccc2)c2ccccc2)CC1	CHOP inh 73
Cc1ccc2nc3c(cc(C(N)=S)c(=N)n3CCCOC(C)C)c(=O)n2c1	L major viab 86
CNc1nc(SCc2ccc(C)cc2)nc2c1CCCC2	L major viab 100
C/C(CC(=O)NC1CCCCC1)=N\NC(=O)COc1ccc(C)cc1Br	none
COc1ccc(Cn2c3ccc(OC)cc3c3nc4ccccc4nc32)cc1	Autophagy HCS active
Cc1ccc(-c2nnc3n2N=C(c2ccc(Br)cc2)CS3)cc1	CHOP inh 89
COc1cc(CNC(=O)c2ccc(Cn3nc(C)c(Cl)c3C)o2)cc(OC)c1	L major viab 53
Cc1ccc(/C=C2\SC(=S)N(CCCC(=O)Nc3nccs3)C2=O)cc1	none
CC(C)(C)NC(=O)Cn1c(=O)oc2cc(S(=O)(=O)N3CCc4ccccc43)ccc21	L major viab 98
O=C(Nc1c(C(=O)NCc2ccco2)cnn1-c1ccccc1)c1ccc(F)cc1	none
C=CCc1cc(C)ccc1OCCn1ccnc1	none (no result: bCat nuc transl)
Cc1ccc(CNC(=O)c2ccc3nc4[nH]c5ccccc5c4nc3c2)cc1	CHOP inh 94
CC1(C)CC(NCc2ccc3c(c2)OCO3)CCO1 (centres undefined)	L major viab 84
Cc1ccc(-c2c(C)sc3ncn(CC(=O)N4CCOCC4)c(=O)c23)cc1C	none (no result: MT stabilize HCS, Autophagy HCS, L major viab)
CNC(=S)NC1CC2CCCC(C1)N2Cc1ccco1 (centres undefined)	none
CCC1=Nc2cc(C(=O)NCc3cccnc3)ccc2Sc2ccc(C)cc21	bCat nuc transl 64 (no result: MT stabilize HCS, Autophagy HCS, L major viab)
COc1ccccc1-n1cnnc1SCC(=O)Nc1cc(C)on1	MT stabilize HCS 16.6
O=[N+]([O-])c1ccccc1CNc1ccc(F)c(Cl)c1	none
COC(=O)c1cc(Cl)c(NC(=O)/C=C/c2ccc(Cl)cc2Cl)cc1OC	CHOP inh 84 (no result: bCat nuc transl)
COc1ccc(NC2=CC(c3ccc(F)cc3)N(c3ccc(OC)cc3)C2=O)cc1 (centres undefined)	CHOP inh 82
COc1ccc(NC(=O)C2=C(C)Nc3nc(CCCO)nn3C2c2ccc(OC)c(OC)c2)cc1 (centres undefined)	none

Bioassay records from PubChem BioAssay.
